Changes are numbered by the printed parent chain. Each block holds one molecule with its values, some of them ahead of it.
Experiments:
[1] = molecular target: T1, PLCδ1 PH domain (Rattus norvegicus, UniProt P10688); experiment: Isothermal titration calorimetry, PLCδ1 PH domain; assay type: binding; conditions: read-out: dissociation constant (KD) by ITC; PBS, 25°C; three independent experiments
T1 sequence (P10688 11-140): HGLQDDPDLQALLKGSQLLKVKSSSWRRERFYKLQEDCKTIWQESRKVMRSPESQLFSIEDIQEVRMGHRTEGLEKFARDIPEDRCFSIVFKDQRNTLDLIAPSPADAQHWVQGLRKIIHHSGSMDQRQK

[2] = tested on: PdZA; experiment: Displacement of PdZA from PtdSer/PtdIns; assay type: binding; conditions: vesicles with 5 or 12.5 µM PtdIns(4,5)P2, 15% PtdSer
[3] = molecular target: T2, ASAP1 (Mus musculus, UniProt Q9QWY8); experiment: Anionic phospholipid dependence of ASAP1; assay type: biochemical; conditions: LUVs; from C50 values
T2 sequence (Q9QWY8 325-724): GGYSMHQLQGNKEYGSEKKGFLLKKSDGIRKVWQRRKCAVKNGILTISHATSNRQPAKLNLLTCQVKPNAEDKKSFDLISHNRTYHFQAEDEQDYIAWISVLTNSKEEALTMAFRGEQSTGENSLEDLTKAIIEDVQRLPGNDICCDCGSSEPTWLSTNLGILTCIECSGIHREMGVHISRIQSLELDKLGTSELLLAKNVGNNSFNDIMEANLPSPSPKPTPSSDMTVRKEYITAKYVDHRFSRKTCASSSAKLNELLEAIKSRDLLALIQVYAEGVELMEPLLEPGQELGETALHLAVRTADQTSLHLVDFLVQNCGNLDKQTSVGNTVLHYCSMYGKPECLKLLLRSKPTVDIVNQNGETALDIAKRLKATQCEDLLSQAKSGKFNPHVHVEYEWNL
How it was run: (§1)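 Construct is PZA, the PH–Arf GAP–ankyrin repeat fragment of ASAP1, prepared as previously described. It is titrated into reactions with myrArf1·GTP as substrate and LUVs of the indicated lipid composition (e.g. 15% PtdSer, 10% PtdIns(4,5)P2, or both). Reactions run 3 min. Percent of Arf-bound GTP hydrolyzed is plotted against PZA concentration. C50 is the PZA concentration giving 50% hydrolysis, estimated from three experiments.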

[4] = molecular target: T2, ASAP1; conditions: cited from earlier work
[5] = molecular target: T3, ASAP1 PH domain, arginine 360 mutant (Mus musculus, UniProt Q9QWY8, R360Q); experiment: diC4-PtdIns; assay type: binding; conditions: canonical-site mutant
T3 sequence (Q9QWY8 325-451 R360Q): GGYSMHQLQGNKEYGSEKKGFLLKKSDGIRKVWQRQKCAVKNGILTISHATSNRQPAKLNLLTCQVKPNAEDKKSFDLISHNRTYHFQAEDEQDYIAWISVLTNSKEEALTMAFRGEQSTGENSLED
How it was run: (§2)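 ASAP1 PH domain, wild-type or site-directed mutant, is used at 1 µM and mixed with varying diC4-PtdIns(4,5)P2 in 20 mM HEPES pH 7.4, 100 mM NaCl. Tryptophan fluorescence spectra are recorded with excitation at 280 nm and emission at 310–450 nm. Signal is normalized to fluorescence without diC4-PtdIns(4,5)P2 and plotted against lipid concentration.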

[6] = molecular target: T4, ASAP1 PH domain, lysine 355 mutant (Mus musculus, UniProt Q9QWY8, K355N); experiment: diC4-PtdIns; assay type: binding; conditions: atypical-site mutant
T4 sequence (Q9QWY8 325-451 K355N): T3 sequence (Q9QWY8 325-451 R360Q) with K31N, Q36R
How it was run: as §2

[7] = tested on: myrArf1·GTP; assay type: biochemical; conditions: absence of anionic phospholipid
How it was run: as §1

Molecule: O=P(O)(O)O[C@@H]1[C@H](O)[C@H](O)[C@@H](OP(=O)(O)O)[C@H](OP(=O)(O)O)[C@H]1O [Ins(1,4,5)P3, inositol 1,4,5-trisphosphate]
Kd [1]: 180 ± 30 nM
Ins(1,4,5)P3 concentration displacing half of the protein from LUVs [2]: less than half the PtdIns(4,5)P2 concentration

Molecule: Phosphatidylinositol 4,5-bisphosphate [PtdIns(4,5)P2]
increase of GAP activity compared with PtdSer alone [3]: ~1,500 fold
increase of GAP activity compared with no anionic lipid [3]: approximately 20,000 fold
increase of ASAP1 enzymatic activity on binding to the PH domain ([4]; ref Kam et al., 2000): approximately 10,000 fold

B1: Wild-type: His10-[325–724]ASAP1: fragment of ASAP1 comprising the PH, Arf GAP, and Ankyrin repeat domains (protein, UniProt Q9ULH1 325-724, looked up, fragment)
chain: SEKKGYLLKKSDGIRKVWQRRKCSVKNGILTISHATSNRQPAKLNLLTCQVKPNAEDKKSFDLISHNRTYHFQAEDEQDYVAWISVLTNSKEEALTMAFRGEQSAGENSLEDLTKAIIEDVQRLPGNDICCDCGSSEPTWLSTNLGILTCIECSGIHREMGVHISRIQSLELDKLGTSELLLAKNVGNNSFNDIMEANLPSPSPKPTPSSDMTVRKEYITAKYVDHRFSRKTCSTSSAKLNELLEAIKSRDLLALIQVYAEGVELMEPLLEPGQELGETALHLAVRTADQTSLHLVDFLVQNCGNLDKQTALGNTVLHYCSMYSKPECLKLLLRSKPTVDIVNQAGETALDIAKRLKATQCEDLLSQAKSGKFNPHVHVEYEWNLRQEEIDESDDDLDDK
modifications: His10 tag
amount of ASAP1 necessary to hydrolyze 50% of the GTP bound to Arf (C50) [7]: 1 µM

More lines, main results first:

increase of GAP activity compared with no anionic lipid [3]: 15 fold
Molecule: phosphatidylserine [PtdSer]

binding compared with wild-type protein (tryptophan fluorescence) [5]: reduced binding
binding compared with wild-type protein (tryptophan fluorescence) [6]: no effect on binding
Molecule: CCCC(=O)OC[C@H](COP(=O)(O)O[C@@H]1[C@H](O)[C@H](O)[C@@H](OP(=O)(O)O)[C@H](OP(=O)(O)O)[C@H]1O)OC(=O)CCC [diC4-PtdIns(4,5)P2, dibutyryl PtdIns(4,5)P2]
increase of ASAP1 activity at saturating concentrations ([4]; soluble lipid, no bilayer, ref Che et al., 2005): 2- to 4 fold
